Results from publication PMC6519384 (Andrology, 2018).

Key:
[1] = system: blood esterases; experiment: Ex vivo addition of DMAU to blood in different blood collection tubes; assay type: in vitro ADME, human; settings: for Reduction of conversion of DMAU to DMA in NaF tubes: NaF 15 mg/mL blood; for Reduction of conversion of DMAU to DMA in NaF tubes / DMA level: 60 min at RT; for DMA level: plain tube
Procedure, shortened: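 Freshly drawn venous whole blood from healthy men is split into 2 mL aliquots in plain or esterase-inhibitor tubes, in duplicate. DMAU in methanol is added to 125–1000 ng/mL and held 30 or 60 min at 4 °C or 60 min at 23 °C before centrifugation. DMA is extracted twice with MTBE/hexane (50:50) and run by LC‑MS/MS. Duplicates are averaged and results given as % difference vs plain tube under the same conditions.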

[2] = Single oral dose of 200 mg DMAU in healthy men; assay type: in vivo, human; settings: oral 200 mg DMAU
Procedure, shortened: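 Fifteen healthy men took 200 mg DMAU orally after a meal, in castor oil/benzyl benzoate or as capsule powder. Ten blood draws over 24 h went into plain tubes (kept at RT) and NaF‑containing tubes (4 °C), each held 30 min before centrifugation. DMA and DMAU were measured by LC‑MS/MS. The plain minus NaF‑EDTA DMA difference was regressed on average DMAU, split at 10 ng/mL.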

[3] = DMAU added to serum with increasing NaF, DMA measured; assay type: in vitro ADME, human; settings: Table S1, Experiment 3
[4] = DMAU 300 ng/mL, K2EDTA (1.8 mg/mL) tube, 30 min 4 °C
[5] = DMAU 300 ng/mL, K2EDTA (1.8 mg/mL) tube, 60 min 4 °C
[6] = DMAU 300 ng/mL, K2EDTA (1.8 mg/mL) tube, 60 min RT
[7] = DMAU 300 ng/mL, NaF (1.5 mg/mL) + Na2EDTA (3 mg/mL) tube, 30 min 4 °C
[8] = DMAU 300 ng/mL, NaF (1.5 mg/mL) + Na2EDTA (3 mg/mL) tube, 60 min 4 °C
[9] = DMAU 300 ng/mL, NaF (5 mg/mL) + K2Oxalate (4 mg/mL) tube, 60 min 4 °C
[10] = DMAU 300 ng/mL, NaF (5 mg/mL) + K2Oxalate (4 mg/mL) tube, 60 min RT
[11] = DMAU 300 ng/mL, P800 tube, 30 min 4 °C
[12] = DMAU 300 ng/mL, P800 tube, 60 min 4 °C
[13] = DMAU 300 ng/mL, P800 tube, 60 min RT
[14] = DMAU 600 ng/mL, K2EDTA (1.8 mg/mL) tube, 30 min 4 °C
[15] = DMAU 600 ng/mL, K2EDTA (1.8 mg/mL) tube, 60 min 4 °C
[16] = DMAU 600 ng/mL, K2EDTA (1.8 mg/mL) tube, 60 min RT
[17] = DMAU 600 ng/mL, NaF (1.5 mg/mL) + Na2EDTA (3 mg/mL) tube, 30 min 4 °C
[18] = DMAU 600 ng/mL, NaF (1.5 mg/mL) + Na2EDTA (3 mg/mL) tube, 60 min 4 °C
[19] = DMAU 600 ng/mL, NaF (1.5 mg/mL) + Na2EDTA (3 mg/mL) tube, 60 min RT
[20] = DMAU 600 ng/mL, NaF (5 mg/mL) + K2Oxalate (4 mg/mL) tube, 30 min 4 °C
[21] = DMAU 600 ng/mL, NaF (5 mg/mL) + K2Oxalate (4 mg/mL) tube, 60 min 4 °C
[22] = DMAU 600 ng/mL, NaF (5 mg/mL) + K2Oxalate (4 mg/mL) tube, 60 min RT
[23] = DMAU 600 ng/mL, P800 tube, 30 min 4 °C
[24] = DMAU 600 ng/mL, P800 tube, 60 min 4 °C
[25] = DMAU 600 ng/mL, P800 tube, 60 min RT

## CCCCCCCCCCC(=O)O[C@H]1CC[C@H]2[C@H]3[C@H]([C@@H](C)C[C@]12C)[C@H]1CCC(=O)C=C1C[C@H]3C [DMAU, dimethandrolone undecanoate]
[1]; DMAU 125 ng/mL
  Reduction of conversion of DMAU to DMA in NaF tubes: 72%
  DMA level: 1.57 ng/mL
[1]; DMAU 250 ng/mL
  Reduction of conversion of DMAU to DMA in NaF tubes: 61.3%
  DMA level: 2.79 ng/mL
[1]; [4]
  % difference vs. Plain: −56.1%
  DMA: 1.4 ng/mL
[1]; [5]
  % difference vs. Plain: −76.5%
  DMA: 1.4 ng/mL
[1]; [6]
  % difference vs. Plain: +15.2%
  DMA: 9.7 ng/mL
[1]; [7]
  % difference vs. Plain: −80.6%
  DMA: 0.6 ng/mL
[1]; [8]
  % difference vs. Plain: −77.3%
  DMA: 1.3 ng/mL
[1]; DMAU 300 ng/mL, NaF (5 mg/mL) + K2Oxalate (4 mg/mL) tube, 30 min 4 °C
  DMA: LLOQ
[1]; [9]
  % difference vs. Plain: −82.2%
  DMA: 1 ng/mL
[1]; [10]
  % difference vs. Plain: −31.9%
  DMA: 5.7 ng/mL
[1]; [11]
  % difference vs. Plain: −78.1%
  DMA: 0.7 ng/mL
[1]; [12]
  % difference vs. Plain: −84.2%
  DMA: 0.9 ng/mL
[1]; [13]
  % difference vs. Plain: −20.6%
  DMA: 6.7 ng/mL
[1]; DMAU 300 ng/mL, Plain tube, 30 min 4 °C
  DMA: 3.3 ng/mL
[1]; DMAU 300 ng/mL, Plain tube, 60 min 4 °C
  DMA: 5.9 ng/mL
[1]; DMAU 300 ng/mL, Plain tube, 60 min RT
  DMA: 8.4 ng/mL
[1]; DMAU 500 ng/mL
  Reduction of conversion of DMAU to DMA in NaF tubes: 54.3%
  DMA level: 5.54 ng/mL
[1]; [14]
  % difference vs. Plain: −17.1%
  DMA: 1.2 ng/mL
[1]; [15]
  % difference vs. Plain: −46.4%
  DMA: 2.3 ng/mL
[1]; [16]
  % difference vs. Plain: +13.4%
  DMA: 16.5 ng/mL
[1]; [17]
  % difference vs. Plain: −30.0%
  DMA: 1 ng/mL
[1]; [18]
  % difference vs. Plain: −43.5%
  DMA: 2.4 ng/mL
[1]; [19]
  % difference vs. Plain: −29.4%
  DMA: 10.2 ng/mL
[1]; [20]
  % difference vs. Plain: −38.7%
  DMA: 0.9 ng/mL
[1]; [21]
  % difference vs. Plain: −72.7%
  DMA: 1.2 ng/mL
[1]; [22]
  % difference vs. Plain: −34.1%
  DMA: 9.6 ng/mL
[1]; [23]
  % difference vs. Plain: −42.5%
  DMA: 0.9 ng/mL
[1]; [24]
  % difference vs. Plain: −67.1%
  DMA: 1.4 ng/mL
[1]; [25]
  % difference vs. Plain: −25.9%
  DMA: 10.8 ng/mL
[1]; DMAU 600 ng/mL, Plain tube, 30 min 4 °C
  DMA: 1.5 ng/mL
[1]; DMAU 600 ng/mL, Plain tube, 60 min 4 °C
  DMA: 4.3 ng/mL
[1]; DMAU 600 ng/mL, Plain tube, 60 min RT
  DMA: 14.5 ng/mL
[1]; DMAU 1000 ng/mL
  Reduction of conversion of DMAU to DMA in NaF tubes: 48.8%
  DMA level: 8.82 ng/mL
[1]; increasing amounts of DMAU added to blood
  Reduction of overestimation of DMA by collecting blood into NaF tubes: 30–85%
[2]; DMAU concentrations above 10 ng/mL
  Difference in DMA concentrations between plain and NaF‐EDTA tubes: 22%
[2]; DMAU concentrations below 10 ng/mL
  Mean difference in DMA concentrations between plain and NaF‐EDTA tubes: ~0%
[3]
  Conversion of DMAU to DMA in serum: no conversion
